Laboratory results taken from PMC3518307 (Bioorganic & medicinal chemistry letters, 2012).

Key:
[1] = molecular target: reverse transcriptase from HIV-1 (Human immunodeficiency virus type 1 group M subtype B, UniProt P04585); assay: Single point assay of HIV-RT activity; assay type: biochemical; conditions: mono-intercalators
telomerase = telomerase (Homo sapiens, UniProt O14746); assay: Telomerase inhibition assay using partially purified telomerase; assay type: biochemical
Outline: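 Partially purified telomerase, prepared by an adapted published procedure, used instead of the crude HeLa cell homogenate of the standard assay to limit extra nucleic acids that could bind bis-intercalators in the mix; IC50 from inhibition curves, with error values reported.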

Chain of telomerase (O14746 whole entry): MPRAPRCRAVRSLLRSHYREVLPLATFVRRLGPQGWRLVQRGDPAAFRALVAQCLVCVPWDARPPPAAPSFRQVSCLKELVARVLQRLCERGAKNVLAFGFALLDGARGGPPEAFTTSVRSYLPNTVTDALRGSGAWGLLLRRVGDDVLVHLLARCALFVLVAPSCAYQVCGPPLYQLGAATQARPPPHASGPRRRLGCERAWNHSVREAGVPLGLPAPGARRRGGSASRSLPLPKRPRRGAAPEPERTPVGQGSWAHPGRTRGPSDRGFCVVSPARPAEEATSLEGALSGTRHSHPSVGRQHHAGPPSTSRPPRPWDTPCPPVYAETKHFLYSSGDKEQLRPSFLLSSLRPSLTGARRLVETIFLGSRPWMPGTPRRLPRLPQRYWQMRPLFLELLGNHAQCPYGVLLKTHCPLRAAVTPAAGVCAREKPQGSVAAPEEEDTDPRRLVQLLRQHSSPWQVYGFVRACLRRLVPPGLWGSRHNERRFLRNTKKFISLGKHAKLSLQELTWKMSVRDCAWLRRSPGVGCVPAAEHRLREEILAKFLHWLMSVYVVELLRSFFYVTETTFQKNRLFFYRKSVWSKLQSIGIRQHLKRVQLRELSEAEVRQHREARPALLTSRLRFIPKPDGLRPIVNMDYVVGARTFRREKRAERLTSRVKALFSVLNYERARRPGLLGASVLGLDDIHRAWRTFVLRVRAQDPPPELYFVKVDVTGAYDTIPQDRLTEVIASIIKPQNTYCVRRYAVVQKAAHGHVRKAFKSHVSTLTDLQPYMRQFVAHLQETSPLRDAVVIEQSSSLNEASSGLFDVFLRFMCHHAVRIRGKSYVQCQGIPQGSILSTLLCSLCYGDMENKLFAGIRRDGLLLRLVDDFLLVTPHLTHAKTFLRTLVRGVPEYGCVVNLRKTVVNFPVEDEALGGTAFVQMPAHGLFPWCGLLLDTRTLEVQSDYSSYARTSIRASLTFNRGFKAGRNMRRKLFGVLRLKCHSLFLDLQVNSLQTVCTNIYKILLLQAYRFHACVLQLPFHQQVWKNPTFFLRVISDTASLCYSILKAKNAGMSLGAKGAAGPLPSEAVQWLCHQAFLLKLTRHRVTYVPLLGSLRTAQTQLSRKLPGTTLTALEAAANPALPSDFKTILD
Chain of telomerase (O60832 whole entry partner): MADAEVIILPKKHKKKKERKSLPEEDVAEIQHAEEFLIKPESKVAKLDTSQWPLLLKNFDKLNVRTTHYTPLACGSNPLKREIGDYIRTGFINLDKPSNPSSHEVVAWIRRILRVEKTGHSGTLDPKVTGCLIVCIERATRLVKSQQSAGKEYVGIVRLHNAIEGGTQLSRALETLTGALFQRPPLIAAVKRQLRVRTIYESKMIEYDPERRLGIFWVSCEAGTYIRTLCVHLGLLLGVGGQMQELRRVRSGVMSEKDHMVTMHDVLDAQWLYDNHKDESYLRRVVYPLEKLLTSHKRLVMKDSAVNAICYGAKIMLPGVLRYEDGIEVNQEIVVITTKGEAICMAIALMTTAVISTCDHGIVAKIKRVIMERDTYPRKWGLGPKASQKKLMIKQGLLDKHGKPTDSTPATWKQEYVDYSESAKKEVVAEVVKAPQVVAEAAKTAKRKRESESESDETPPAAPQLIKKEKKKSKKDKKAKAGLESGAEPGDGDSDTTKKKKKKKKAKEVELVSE
Chain of telomerase (Q9NPE3 whole entry partner): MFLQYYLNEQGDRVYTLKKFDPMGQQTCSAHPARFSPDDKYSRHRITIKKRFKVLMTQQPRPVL
Chain of telomerase (Q9NX24 whole entry partner): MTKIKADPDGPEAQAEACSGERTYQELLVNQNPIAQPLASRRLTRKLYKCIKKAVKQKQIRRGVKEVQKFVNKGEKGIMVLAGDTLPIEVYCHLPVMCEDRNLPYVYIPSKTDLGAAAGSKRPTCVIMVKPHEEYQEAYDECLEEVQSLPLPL
Chain of telomerase (Q9NY12 whole entry partner): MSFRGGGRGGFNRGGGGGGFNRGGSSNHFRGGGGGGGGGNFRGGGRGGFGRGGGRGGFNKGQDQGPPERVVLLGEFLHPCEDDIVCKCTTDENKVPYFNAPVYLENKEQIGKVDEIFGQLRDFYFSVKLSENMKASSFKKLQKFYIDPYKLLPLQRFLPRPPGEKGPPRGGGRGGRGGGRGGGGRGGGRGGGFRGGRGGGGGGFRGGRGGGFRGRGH
Chain of telomerase (Q9BUR4 whole entry partner): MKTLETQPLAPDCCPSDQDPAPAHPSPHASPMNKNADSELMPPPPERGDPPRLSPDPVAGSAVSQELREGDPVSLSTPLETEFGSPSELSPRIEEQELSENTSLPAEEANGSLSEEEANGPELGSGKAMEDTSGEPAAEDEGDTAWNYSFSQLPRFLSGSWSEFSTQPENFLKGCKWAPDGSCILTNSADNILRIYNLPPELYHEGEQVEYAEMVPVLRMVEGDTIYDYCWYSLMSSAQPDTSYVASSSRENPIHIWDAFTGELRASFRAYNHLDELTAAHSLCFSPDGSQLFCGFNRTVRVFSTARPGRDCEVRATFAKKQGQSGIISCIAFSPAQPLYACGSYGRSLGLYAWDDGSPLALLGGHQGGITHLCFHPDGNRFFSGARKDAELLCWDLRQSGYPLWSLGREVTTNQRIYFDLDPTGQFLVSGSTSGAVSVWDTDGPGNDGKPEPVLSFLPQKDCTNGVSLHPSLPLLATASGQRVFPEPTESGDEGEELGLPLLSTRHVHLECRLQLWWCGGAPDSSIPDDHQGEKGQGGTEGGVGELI

SMILES	IC50 estimates against reverse transcriptase [1]	IC50 (telomerase) [µM]
COc1ccc2nc3cc(Cl)ccc3c(N)c2c1 [9-Amino-6-Chloro-2-Methoxy acridine]	No inhibition observed	–
O=C(O)c1ccc2cc3ccccc3cc2c1 [2-Anthracene carboxylic acid]	No inhibition observed	–
O=C(O)c1cccc2cc3ccccc3cc12 [1-Anthracene carboxylic acid]	No inhibition observed	–
NCCCC[C@H](NC(=O)CCNC(=O)C(N)CN)C(N)=O (some centres unmarked) [compound 1]	–	0.103
O=C(O)c1c2ccccc2nc2ccccc12 [9-Acridine carboxylic acid]	No inhibition observed	–
